CIT2-GFP yeast – modulators of TOR pathway CIT2-GFP in S. cerevisiae. S. cerevisiae CIT2-GFP strain, flow cytometry, 3 h; 100 means same as DMSO wells. GFP response vs DMSO, % at 10 µM. 320,000 tested, 0.065% active;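 active = GFP response relative to DMSO above a set limit, near the screen mean plus 3 SD, cut at about 150% in these data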;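 also: ratio of well median GFP fluorescence to mean of DMSO wells on the plate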
RPL19A-GFP yeast – modulators of TOR pathway RPL19A-GFP in S. cerevisiae | 330,000 tested, 0.3% active | S. cerevisiae RPL19A-GFP strain, flow cytometry, 3 h; active compounds read low | percent response vs DMSO, % at 10 µM;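 active = percent response vs DMSO below 50%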;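 also: median channel GFP fluorescence of the barcoded RPL19A-GFP strain; lower means less RPL19A-GFP as with rapamycin TOR inhibition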
MEP2 TOR yeast – modulators of TOR pathway MEP2-GFP in S. cerevisiae; AID 2016; GFP response vs DMSO, % at 10 µM; 330,000 tested, 0.51% active; S. cerevisiae MEP2-GFP strain, flow cytometry GFP, 3 h; 100% = DMSO control level;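 active = GFP response versus DMSO above a set limit, roughly screen mean plus 3 SD, cut at about 180% in these data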;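 also: median GFP fluorescence of the barcode-gated MEP2-GFP cells per well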
AGP1-GFP MLPCN – yeast TOR pathway AGP1-GFP modulation. S. cerevisiae AGP1-GFP multiplex flow cytometry, 3 h; GFP as percent of DMSO wells. GFP response vs DMSO, % at 10 µM. 320,000 tested, 0.02% active;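 active = GFP response relative to DMSO above a set limit, near screen average plus 3 SD, cut at about 150% in these data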;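 also: median GFP channel fluorescence of the gated AGP1 strain per well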
LAP4-GFP MLPCN – alters LAP4-GFP fluorescence in TOR pathway yeast screen; S. cerevisiae LAP4-GFP multiplex, flow cytometry GFP, 3 h; median GFP as percent of DMSO wells; 320,000 tested, 0.34% active; GFP response vs DMSO, % at 10 µM; AID 2023;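 active = GFP response vs DMSO above a set limit, about the screen mean plus 3 SD, cut at about 150% in these data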
T cell HTS – T cell immune modulation candidate; 2C CD8+ T cell-vesicle binding, flow cytometry; active compounds read low; response (vesicle binding), % at 7 µM; 330,000 tested, 0.068% active; AID 2052;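 active = response, share of CD8 T cells binding vesicles, and their 90th percentile fluorescence all below set limits, cut at about 80% in these data, passing the limit was not always enough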;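 also: values below 100% mean blocked vesicle binding to the CD8+ T cells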
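material = purified 2C TCR transgenic mouse naive CD8+ T cells | controls = Unloaded micro-vesicles (low), QL9 vesicles with 0.7% DMSO (high) | detection = cytometric PE anti-B7-1 and Alexa647 anti-CD8 signals after 1% paraformaldehyde fixation | incubation = binding step 1.5 h, 37 °C, antibody labelling 20 min, ice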
LAP4 cherry2 – yeast LAP4-GFP modulation, second cherry pick; shares compounds with LAP4-GFP MLPCN; S. cerevisiae LAP4-GFP strain, flow cytometry GFP, 3 h; GFP response vs DMSO, % at 10 µM; 590 tested, 20% active;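 active = GFP signal as percent of the solvent control above about 150%, meaning raised reporter expression, limit read from the data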
MEP2 cherry2 – second confirmation of modulators of TOR reporter MEP2-GFP in yeast | shares compounds with LAP4-GFP MLPCN | S. cerevisiae MEP2-GFP strain, flow cytometry GFP, 3 h | GFP response vs DMSO, % at 10 µM | 590 tested, 10% active;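 active = GFP signal above 150% of the solvent control wells, that is a rise of more than half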;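 also: median channel GFP fluorescence of all gated yeast cells per well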
RPL19A-GFP pick2 – reconfirmed modulator of RPL19A-GFP TOR reporter in yeast; shares compounds with LAP4-GFP MLPCN; S. cerevisiae RPL19A-GFP strain, flow cytometry GFP, 3 h; active compounds read low; 100% means same as DMSO wells; GFP response vs DMSO, % at 10 µM; 590 tested, 3% active; AID 2623;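 active = under 65% GFP response relative to DMSO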;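 also: median GFP channel fluorescence per well over the all cells gate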
CIT2-GFP pick2 – reconfirmed modulator of CIT2-GFP TOR reporter in yeast; GFP response vs DMSO, % at 10 µM; 590 tested, 8% active; AID 2624; S. cerevisiae CIT2-GFP strain, flow cytometry GFP, 3 h; DMSO control wells read 100%; shares compounds with LAP4-GFP MLPCN;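 active = GFP response vs DMSO above about 150%, limit read from the data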;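 also: median green fluorescence per well over all gated yeast cells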
AGP1 GFP CP2 – second confirmation of modulators of TOR reporter AGP1-GFP in yeast; shares compounds with LAP4-GFP MLPCN; S. cerevisiae AGP1-GFP strain, flow cytometry GFP, 3 h; percent response vs DMSO, % at 10 µM; 590 tested, under 10 active; AID 2643;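 active = over 150 percent of DMSO response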;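 also: median GFP channel fluorescence over all cells without mother daughter split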
s288c autofluor – counter-screen for compound autofluorescence in yeast s288c cells; shares compounds with LAP4-GFP MLPCN; S. cerevisiae s288c, 520 nm autofluorescence, flow cytometry, 3 h; active compounds read high; zero means same as solvent-only cells; fluorescence change (kMESF span) at 33 µM; 610 tested, under 10 active;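 active = fluorescence span over the dose series, or activity score, above about 33, limit read from the data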
TORC1 bypass – wildtype yeast growth loss with TORC1 bypass cells unaffected. shares compounds with LAP4-GFP MLPCN. S. cerevisiae BY4741 spot growth rating, 48-72 h; active compounds read low. growth rating (0-3) at 30 µM. 120 tested, under 10 active;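 active = growth rating at most 1 for wild type yeast while the TORC1 bypass strain still grows fully, rated 3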
Hits are given with their value; – = inactive; ? = inconclusive; · = not tested or not shown; [ ] = dose if it differs, or a comment. Hits are enriched below; roughly 0.96% of the tested compounds scored in any of these assays.

SMILES | CIT2-GFP yeast | RPL19A-GFP yeast | MEP2 TOR yeast | AGP1-GFP MLPCN | LAP4-GFP MLPCN | T cell HTS | s288c autofluor | others
COc1cc(C2c3c(oc4ccccc4c3=O)C(=O)N2CCN2CCOCC2)cc(OC)c1OC (configuration not stated) | – | – | – | – | – | – | ·
C=CCNC(=O)/C(C#N)=C/c1ccc(OS(=O)(=O)c2ccc(C)cc2)c(OC)c1 | – | – | – | – | 186 | – | · | LAP4 cherry2=–;MEP2 cherry2=–;RPL19A-GFP pick2=–;CIT2-GFP pick2=–;AGP1 GFP CP2=–
COc1ccc2[nH]cc(C=O)c2c1 | – | – | – | – | – | – | ·
COc1ccccc1N1CCN(CCCCOc2ccc(C)cc2C)CC1 | – | – | – | – | – | – | ·
O=C(COC(=O)c1cccc(O)c1)Nc1ccc(S(=O)(=O)N2CCOCC2)cc1 | – | – | – | – | – | – | ·
COCCN1C(=O)c2ccccc2C(C(=O)NCCN(C)C)C1c1ccc(F)cc1 (configuration not stated) | ? | – | 464[may fluoresce violet] | – | – | – | ·
COc1cc(/C=C(\C#N)C(=O)c2c[nH]c3ccccc23)cc(OC)c1O | – | – | – | – | – | – | ·
CCCc1cc(C(=O)Cc2ccccn2)c(O)cc1O | – | – | – | – | – | – | ·
COc1ccc(N2CC(C(=O)Nc3nnc(SCC(=O)N4CCOCC4)s3)CC2=O)cc1 (configuration not stated) | – | – | – | – | 157 | – | · | LAP4 cherry2=–;MEP2 cherry2=–;RPL19A-GFP pick2=–;CIT2-GFP pick2=–;AGP1 GFP CP2=–
COc1ccc(N2CCN(C(=O)NC(=O)c3ccccc3)CC2)cc1 | – | – | – | – | – | – | ·
COc1cccc(N=Nc2ccc(O)c3ncccc23)c1 | – | – | – | – | 180 | – | –
CCNc1nc2nc3ccc(C)cn3c(=O)c2cc1C(=O)NCC1CCCO1 (configuration not stated) | ? | ? | ? | ? | ? | – | ·
Cc1cc2ncc(-c3cccs3)nc2cc1C | – | – | – | – | – | – | ·
CCN(CC)Cc1c(O)c(Cl)cc2c3c(c(=O)oc12)CCCC3 | – | – | – | – | – | – | ·
CC(C)(CN1CCN(Cc2ccccc2)CC1)NS(=O)(=O)c1ccc(Cl)cc1 | – | – | – | – | – | – | ·
O=Nc1c(-c2cccc([N+](=O)[O-])c2)nc2ncccn12 | – | – | – | – | – | – | · | LAP4 cherry2=–;MEP2 cherry2=–;RPL19A-GFP pick2=–;CIT2-GFP pick2=–;AGP1 GFP CP2=–
O=C1C(Cl)=C(Nc2ccccc2O)C(=O)N1c1ccccc1 | – | – | – | – | – | – | –
CC(=O)Oc1ccc2c(c1)Oc1cc(OC(C)=O)ccc1C21OC(=O)c2ccccc21 | 164 | – | 230 | – | 206 | – | · | LAP4 cherry2=–;MEP2 cherry2=175;RPL19A-GFP pick2=–;CIT2-GFP pick2=403;AGP1 GFP CP2=–
O=C(CN(Cc1ccccc1Cl)C(=O)c1csnn1)NCc1ccc(F)cc1 | – | – | – | – | – | – | ·
Cc1c(NC2=C(Cl)C(=O)N(c3ccccc3)C2=O)c(=O)n(-c2ccccc2)n1C | – | – | – | – | – | – | –
Cc1cc(O)ccc1C1(c2ccc(O)cc2C)OC(=O)c2ccccc21 | – | – | – | – | – | – | ·
CCN(CC(=O)NCc1ccc(Cl)cc1)C(=O)CNS(=O)(=O)c1ccc(NC(C)=O)cc1 | – | – | – | – | – | – | ·
Cc1cc(C)nc(NC(=O)c2ccc(Cl)cc2)n1 | – | – | – | – | – | – | ·
O=C(O)c1ccc2c(c1)C(=O)/C(=C/c1ccccc1)C2=O | – | – | – | – | – | – | – | LAP4 cherry2=–;MEP2 cherry2=–;RPL19A-GFP pick2=–;CIT2-GFP pick2=–;AGP1 GFP CP2=–
Cc1ccc(C(=O)NCCc2sc(C)nc2C)cc1 | ? | 31[may fluoresce violet] | 222[may fluoresce violet] | ? | – | – | ·
SMILES | CIT2-GFP yeast | RPL19A-GFP yeast | MEP2 TOR yeast | AGP1-GFP MLPCN | LAP4-GFP MLPCN | T cell HTS | s288c autofluor | others
C#CCOc1c(Cl)cc(C2C3=C(CCCC3=O)N(CC(=O)O)C3=C2C(=O)CCC3)cc1OC | – | – | – | – | – | – | · | LAP4 cherry2=–;MEP2 cherry2=–;RPL19A-GFP pick2=–;CIT2-GFP pick2=–;AGP1 GFP CP2=–
CCN(C[C@H]1N[C@@](C)(C(=O)OC)[C@H]2C(=O)N(Cc3ccccc3)C(=O)[C@@H]12)C(=O)Nc1ccc(Cl)cc1 | – | – | – | – | – | – | ·
O=S(=O)(O)c1cccc2c(N=Nc3ccc(O)c4ncccc34)cccc12 | – | – | – | – | – | – | ·
CN1CCc2c(sc3c2C(=O)NC(/C=C\c2ccccc2)N3)C1 (configuration not stated) | ? | – | 673[may fluoresce violet] | – | – | – | ·
CC1CN(C(=O)Cn2cc(S(=O)(=O)CC(=O)N3CCOCC3)c3ccccc32)CC(C)O1 (configuration not stated) | 163 | – | – | – | – | – | · | LAP4 cherry2=–;MEP2 cherry2=–;RPL19A-GFP pick2=–;CIT2-GFP pick2=–;AGP1 GFP CP2=–
Cc1ccccc1NC(=O)COC(=O)c1cc(=O)c2ccccc2o1 | 159 | – | – | – | – | – | ·
COc1ccccc1-c1cc(Nc2cc(C)[nH]n2)nc(NCc2ccccc2)n1 | · | · | · | · | · | · | · | TORC1 bypass=–
COc1cccc(-c2cc(Nc3cc(C)[nH]n3)nc(NCc3ccccc3)n2)c1 | · | · | · | · | · | · | · | TORC1 bypass=–
O=S(=O)(c1ccc2c(c1)CCN2)N1CCOCC1 | – | – | – | – | – | – | ·
Cc1ccc(C(=O)N2CC(C)OC(C)C2)cc1S(=O)(=O)N1CCCCC1 (configuration not stated) | – | – | – | – | – | – | ·
CCCn1c(SC(C)C(=O)NCC2CCCO2)nc2sc3c(c2c1=O)CCC3 (configuration not stated) | – | – | – | – | – | – | ·
Cc1cccc(N2CCN(S(=O)(=O)c3c(C)[nH]c(C)c3C(=O)N3CCCC3)CC2C)c1 (configuration not stated) | – | – | – | – | – | – | ·
